Test results as given in ChEMBL document CHEMBL3351588, “Design, synthesis and biological evaluation of N-alkyl or aryl substituted isoindigo derivatives as potential dual cyclin-dependent kinase 2 (CDK2)/glycogen synthase kinase 3β (GSK-3β) phosphorylation inhibitors” (Eur J Med Chem, 2014).
pIC50: −log10 of the molar value. Activity calls are given as the source filed them. The rule behind the calls is not given here.

How the values were obtained:
K562 [1] = experiment: Induction of apoptosis in human K562 cells after 24 hrs by Annexin V-FITC/propidium iodide staining based flow cytometry; format: functional, cell-based
Procedure, shortened: (§1)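 K562 cells exposed for 24 h or 48 h to 0, 5.0, 10.0, 15.0, 20.0 or 30.0 µM; vehicle DMSO 0.5% v/v. Cells stained with FITC-Annexin V, then counterstained with PI, and analysed by FACScan flow cytometry. Quadrants: Annexin V−/PI− viable; Annexin V+/PI− early apoptotic; Annexin V+/PI+ late apoptotic/necrotic.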

K562 [2] = experiment: Induction of necrosis in human K562 cells after 24 hrs by Annexin V-FITC/propidium iodide staining based flow cytometry; format: functional, cell-based
Procedure, shortened: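 Cells exposed to 0, 5.0, 10.0, 15.0, 20.0 or 30.0 μM for 24 h, or 0.5% DMSO. Stained with FITC–Annexin V and PI counterstain, then read by flow cytometry. Annexin V+/PI− scored as early apoptotic; Annexin V+/PI+ scored as late apoptotic/necrotic.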

K562 [3] = experiment: Induction of apoptosis in human K562 cells assessed as late apoptotic cells level at 5 uM after 24 hrs by Annexin V-FITC/propidium iodide staining based flow cytometry (reference value: 0.79%); format: functional; procedure, shortened: as §1
K562 [4] = experiment: Induction of apoptosis in human K562 cells assessed as late apoptotic cells level at 10 uM after 24 hrs by Annexin V-FITC/propidium iodide staining based flow cytometry (reference value: 0.79%); format: functional; procedure, shortened: as §1
K562 [5] = experiment: Induction of apoptosis in human K562 cells assessed as necrotic cells level at 10 uM after 24 hrs by Annexin V-FITC/propidium iodide staining based flow cytometry (reference value: 0.0%); format: functional; procedure, shortened: as §1
K562 [6] = experiment: Induction of apoptosis in human K562 cells assessed as viable cells level at 15 uM after 24 hrs by Annexin V-FITC/propidium iodide staining based flow cytometry (reference value: 97.64%); format: functional; procedure, shortened: as §1
K562 [7] = experiment: Induction of apoptosis in human K562 cells assessed as early apoptotic cells level at 15 uM after 24 hrs by Annexin V-FITC/propidium iodide staining based flow cytometry (reference value: […]); format: functional
K562 [8] = experiment: Induction of apoptosis in human K562 cells assessed as late apoptotic cells level at 20 uM after 24 hrs by Annexin V-FITC/propidium iodide staining based flow cytometry (reference value: 0.79%); format: functional; procedure, shortened: as §1
K562 [9] = experiment: Induction of apoptosis in human K562 cells assessed as viable cells level at 30 uM after 24 hrs by Annexin V-FITC/propidium iodide staining based flow cytometry (reference value: 97.64%); format: functional; procedure, shortened: as §1
K562 [10] = experiment: Induction of apoptosis in human K562 cells assessed as late apoptotic cells level at 5 uM after 48 hrs by Annexin V-FITC/propidium iodide staining based flow cytometry (reference value: 0.54%); format: functional; procedure, shortened: as §1
K562 [11] = experiment: Induction of apoptosis in human K562 cells assessed as early apoptotic cells level at 10 uM after 48 hrs by Annexin V-FITC/propidium iodide staining based flow cytometry (reference value: 0.24%); format: functional; procedure, shortened: as §1
K562 [12] = experiment: Induction of apoptosis in human K562 cells assessed as late apoptotic cells level at 10 uM after 48 hrs by Annexin V-FITC/propidium iodide staining based flow cytometry (reference value: 0.54%); format: functional; procedure, shortened: as §1
K562 [13] = experiment: Induction of apoptosis in human K562 cells assessed as necrotic cells level at 10 uM after 48 hrs by Annexin V-FITC/propidium iodide staining based flow cytometry (reference value: 0.01%); format: functional; procedure, shortened: as §1
K562 [14] = experiment: Induction of apoptosis in human K562 cells assessed as early apoptotic cells level at 15 uM after 48 hrs by Annexin V-FITC/propidium iodide staining based flow cytometry (reference value: 0.24%); format: functional; procedure, shortened: as §1
K562 [15] = experiment: Induction of apoptosis in human K562 cells assessed as necrotic cells level at 15 uM after 48 hrs by Annexin V-FITC/propidium iodide staining based flow cytometry (reference value: 0.01%); format: functional; procedure, shortened: as §1
K562 [16] = experiment: Induction of apoptosis in human K562 cells assessed as viable cells level at 20 uM after 48 hrs by Annexin V-FITC/propidium iodide staining based flow cytometry (reference value: 99.21%); format: functional; procedure, shortened: as §1
K562 [17] = experiment: Induction of apoptosis in human K562 cells assessed as late apoptotic cells level at 30 uM after 48 hrs by Annexin V-FITC/propidium iodide staining based flow cytometry (reference value: 0.54%); format: functional; procedure, shortened: as §1
K562 [18] = experiment: Induction of apoptosis in human K562 cells assessed as necrotic cells level at 30 uM after 48 hrs by Annexin V-FITC/propidium iodide staining based flow cytometry (reference value: 0.01%); format: functional; procedure, shortened: as §1
K562 [19] = experiment: Reduction in CDK2 protein expression in human K562 cells at 5 to 30 uM after 24 hrs by Western blotting method; format: functional, cell-based
K562 [20] = experiment: Reduction in beta-catenin protein expression in human K562 cells at 5 to 30 uM after 24 hrs by Western blotting method; format: functional, cell-based
K562 [21] = experiment: Cytotoxicity against human K562 cells after 48 hrs by SRB assay; format: functional, cell-based; conditions: K562, 48 h
Procedure, shortened: (§2)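 Cells seeded at 5 × 10³ per well and allowed to attach for 12 h, then exposed to a range of drug concentrations in their own medium for 48 h. Fixed with ice-cold TCA for 1 h at 4 °C, washed, then stained with 0.4% SRB for 30 min at room temperature. IC50 is the mean of three independent experiments.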

[22] = Cytotoxicity against human HCT116 cells after 48 hrs by SRB assay; format: functional, cell-based; conditions: HCT-116, 48 h; procedure, shortened: as §2
A549 = experiment: Cytotoxicity against human A549 cells after 48 hrs by SRB assay; format: functional, cell-based; conditions: A549, 48 h; procedure, shortened: as §2
HeLa = experiment: Cytotoxicity against human HeLa cells after 48 hrs by SRB assay; format: functional, cell-based; procedure, shortened: as §2
[23] = Cytotoxicity against human VEC cells after 48 hrs by SRB assay; format: cell-based; procedure, shortened: as §2
K562 [24] = experiment: Induction of cell morphological changes in human K562 cells assessed as nuclear fragmentation at 5 to 30 uM after 24 hrs by Hoechst 33342/propidium iodide staining based inverted fluorescence microscopy; format: functional
Procedure, shortened: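 Cells treated for 24 h with 5.0–30.0 μM or with 0.5% DMSO, then collected and washed with PBS. Stained with Hoechst 33342 (5.0 μg/mL, 10 min, 37 °C), then with PI (10.0 μg/mL, 10 min, room temperature, dark). Nuclei scored by fluorescence microscopy as condensed/bright, fragmented, or PI-positive.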

K562 [25] = experiment: Induction of cell cycle arrest in human K562 cells assessed as reduction in accumulation at G0/G1 phase after 24 hrs by propidium iodide staining based flow cytometry; format: functional
K562 [26] = experiment: Induction of cell cycle arrest in human K562 cells assessed as accumulation at G0/G1 phase at 10 uM after 24 hrs by propidium iodide staining based flow cytometry (reference value: 36.14%); format: functional
K562 [27] = experiment: Induction of cell cycle arrest in human K562 cells assessed as accumulation at G2/M phase at 10 uM after 24 hrs by propidium iodide staining based flow cytometry (reference value: 18.96%); format: functional
K562 [28] = experiment: Induction of cell cycle arrest in human K562 cells assessed as accumulation at S phase at 10 uM after 24 hrs by propidium iodide staining based flow cytometry (reference value: 44.90%); format: functional
K562 [29] = experiment: Induction of cell cycle arrest in human K562 cells assessed as accumulation at G2/M phase at 5 uM after 24 hrs by propidium iodide staining based flow cytometry (reference value: 18.96%); format: functional

COc1ccc(N2C(=O)/C(=C3/C(=O)Nc4ccccc43)c3ccccc32)cc1
Activity (K562 [1]): Dose-dependent effect | Activity (K562 [2]): Dose-dependent effect | Activity (K562 [3]): 1.54% | Activity (K562 [4]): 2.45% | Activity (K562 [5]): 0.01% | Activity (K562 [6]): 90.17% | Activity (K562 [7]): 5.34% | Activity (K562 [8]): 12.65% | Activity (K562 [9]): 56.98% | Activity (K562 [10]): 0.76% | Activity (K562 [11]): 1.68% | Activity (K562 [12]): 1.39% | Activity (K562 [13]): 0.02% | Activity (K562 [14]): 2.1% | Activity (K562 [15]): 0.02% | Activity (K562 [16]): 82.42% | Activity (K562 [17]): 42.09% | Activity (K562 [18]): 1.3% | inhibition (K562 [19]): Dose-dependent effect | inhibition (K562 [20]): Dose-dependent effect | pIC50 (K562 [21]): 5.11 | pIC50 [22]: < 3.70 | pIC50 (A549): 4.50 | pIC50 (HeLa): 3.78 | pIC50 [23]: < 3.70 | Activity (K562 [24]): Active | Activity (K562 [25]): Dose-dependent effect | Activity (K562 [26]): 34.81% | Activity (K562 [27]): 14.31% | Activity (K562 [28]): 50.88% | Activity (K562 [29]): 16.81%
